Test [1] deals with T1, Serine/threonine-protein kinase mTOR (Homo sapiens, UniProt P42345). Briefly: Inhibition of mTOR kinase (unknown origin) after 1 hr by TR-FRET assay. Background: TR-FRET usually uses a lanthanide donor and a delayed reading to cut background.
Test [2] is described as follows: Cytotoxicity against human H460 cells after 72 hrs by MTT assay. The test is classed as functional, cell-based. Particulars: NCI-H460, 72 h. In a few lines:
(§1)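 Cells grown in MEM with 10% FBS; ~4 × 10³ cells/well plated and held 24 h at 37 °C, 5% CO2. Compounds added at indicated final concentrations for 72 h. MTT added, 4 h at 37 °C; formazan dissolved in DMSO, absorbance read at 492 nm against 630 nm reference. Tested three times per cell line; inhibition rates or IC50 averaged from two determinations.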
On the technique in general: Tetrazolium assays rely on reduction of a dye to a coloured formazan, in cell work by metabolically active cells.

Test [3] is described as follows: Cytotoxicity against human PC3 cells after 72 hrs by MTT assay. The test is classed as functional, cell-based. Particulars: PC-3, 72 h. In a few lines:
as §1

Test [4] has as its target Phosphatidylinositol 4,5-bisphosphate 3-kinase catalytic subunit alpha isoform (Homo sapiens) (UniProt P42336). Put plainly: Inhibition of PI3K-alpha (unknown origin) using l-alpha-phosphatidylinositol as substrate at 10 uM after 60 mins by luminescence assay.
Test [5] has as its target T1, Serine/threonine-protein kinase mTOR. Put plainly: Selectivity ratio of BMCL-200908069-1 IC50 to compound IC50 for mTOR kinase (unknown origin).
Test [6] in a line: Selectivity ratio of BMCL-200908069-1 IC50 to compound IC50 for human H460 cells. The test is classed as functional.
The subject of test [7] is PC-3. Put plainly: Selectivity ratio of BMCL-200908069-1 IC50 to compound IC50 for human PC3 cells. The test is classed as functional.

The values that follow come from ChEMBL document CHEMBL3352220, “Design, synthesis, anticancer activity and docking studies of novel 4-morpholino-7,8-dihydro-5H-thiopyrano[4,3-d]pyrimidine derivatives as mTOR inhibitors” (Bioorg Med Chem, 2014).

Sequence of Phosphatidylinositol 4,5-bisphosphate 3-kinase catalytic subunit alpha isoform (Homo sapiens) (P42336 whole entry, canonical isoform): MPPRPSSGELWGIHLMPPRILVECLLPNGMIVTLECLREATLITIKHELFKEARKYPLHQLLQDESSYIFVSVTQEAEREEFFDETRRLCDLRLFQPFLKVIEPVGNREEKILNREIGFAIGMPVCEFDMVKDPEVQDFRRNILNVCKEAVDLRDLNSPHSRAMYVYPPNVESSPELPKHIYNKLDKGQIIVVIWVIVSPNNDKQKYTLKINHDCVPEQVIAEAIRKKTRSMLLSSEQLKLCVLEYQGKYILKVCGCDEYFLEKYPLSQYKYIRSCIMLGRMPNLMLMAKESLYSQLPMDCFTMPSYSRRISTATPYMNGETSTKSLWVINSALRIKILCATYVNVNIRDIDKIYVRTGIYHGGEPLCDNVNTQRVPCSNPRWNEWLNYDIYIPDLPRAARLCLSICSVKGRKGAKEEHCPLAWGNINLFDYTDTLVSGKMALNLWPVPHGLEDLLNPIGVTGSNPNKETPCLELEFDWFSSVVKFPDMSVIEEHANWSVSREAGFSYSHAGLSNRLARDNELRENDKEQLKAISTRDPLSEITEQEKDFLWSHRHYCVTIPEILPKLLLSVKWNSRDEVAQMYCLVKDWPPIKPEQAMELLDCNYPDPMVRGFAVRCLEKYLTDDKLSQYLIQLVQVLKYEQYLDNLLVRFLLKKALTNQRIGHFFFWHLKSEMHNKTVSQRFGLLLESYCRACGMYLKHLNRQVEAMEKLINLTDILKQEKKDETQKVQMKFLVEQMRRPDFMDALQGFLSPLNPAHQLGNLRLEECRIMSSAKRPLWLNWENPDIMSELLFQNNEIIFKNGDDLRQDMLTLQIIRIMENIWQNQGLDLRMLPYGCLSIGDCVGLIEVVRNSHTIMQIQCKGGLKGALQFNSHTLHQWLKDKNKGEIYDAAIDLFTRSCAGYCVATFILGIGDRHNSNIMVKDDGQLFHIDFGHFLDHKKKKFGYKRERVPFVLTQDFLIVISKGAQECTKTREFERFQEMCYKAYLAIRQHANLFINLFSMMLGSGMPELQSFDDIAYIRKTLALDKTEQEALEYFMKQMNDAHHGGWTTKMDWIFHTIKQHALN

The IC50 is the midpoint of a concentration-inhibition curve. Consider `COc1cc(/C=N/Nc2nc(N3CCOCC3)nc(N3CCOCC3)n2)cc(OC)c1O`, for which the IC50 in test [1] was 1.37 µM; in test [2], 9.52 µM; in test [3] it was 16.3 µM.
Broadly, the inhibition is the change of the read-out against control, counted positive when it falls. A higher inhibition goes with a strong effect. In the case of `COc1cc(/C=N/Nc2nc3c(c(N4CCOCC4)n2)CSCC3)cc(OC)c1O`, the IC50 in test [1] is 0.8 µM; in test [2], 7.43 µM; in test [3] it was 11.9 µM. The molecule also returned an inhibition in test [4] of 12%. Besides, the results for the Ratio IC50 in test [5], in test [6] and in test [7] were 1.71, 1.28 and 1.37, respectively.
With `Oc1ccc(/C=N/Nc2nc3c(c(N4CCOCC4)n2)CSCC3)cc1Br`, the figures for the IC50 in test [1], in test [2] and in test [3] were 1.94 µM, 10.8 µM and 14.4 µM, respectively. The same molecule gave an inhibition in test [4] of 18.8%.
Turning to `O=S1(=O)CCc2nc(N/N=C/c3cc(Br)c(O)c(Br)c3)nc(N3CCOCC3)c2C1`, the IC50 in test [1] was 6.93 µM; in test [3], over 20 µM. The inhibition in test [4] is 24.9%.
In the same order, the values of `Oc1c(Br)cc(/C=N/Nc2nc3c(c(N4CCOCC4)n2)CSCC3)cc1Br` are 2.67 µM, over 20 µM and 21.6%.
As to `COc1cc(/C=N/Nc2nc3c(c(N4CCOCC4)n2)CS(=O)(=O)CC3)cc(OC)c1O`, the IC50 in test [1] was 2.2 µM; in test [3] it was over 20 µM. Also, the inhibition in test [4] is 6.2%.
